The results in this text go back to ChEMBL document CHEMBL1146260, “Synthesis and antifungal activity of 1H-indole-4,7-diones” (2007).

What all share (format): functional
The test system of experiment [1] is Candida albicans. As to the kind of experiment: Antifungal activity against Candida albicans Berkout KCCM 50235 after 1 day by 2-fold broth dilution method. Particulars: KCCM 50235, 24 h. The gist of the method:
(§1)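 MIC by 2-fold broth dilution in modified Sabouraud dextrose broth; inoculum about 1 · 10⁵ cells/mL; final drug concentrations […]; 37 °C, read after 1 day; 5-fluorocytosine run as standard agent.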
A general note: In broth dilution the organism is exposed to a series of concentrations in liquid medium.

The test system of experiment [2] is Candida tropicalis. Briefly: Antifungal activity against Candida tropicalis Berkout KCCM 50662 after 1 day by 2-fold broth dilution method. Particulars: KCCM 50662, 24 h. The gist of the method:
as §1

The test system of experiment [3] is Pichia kudriavzevii. Briefly: Antifungal activity against Candida krusei Berkout KCCM 11655 after 1 day by 2-fold broth dilution method. Particulars: KCCM 11655, 24 h. The gist of the method:
as §1

Experiment [4] deals with Cryptococcus neoformans. Briefly: Antifungal activity against Cryptococcus neoformans KCCM 50564 after 1 day by 2-fold broth dilution method. As to conditions: KCCM 50564, 24 h. The gist of the method: as §1
The test system of experiment [5] is Aspergillus niger. Briefly: Antifungal activity against Aspergillus niger KCTC 1231 after 2 days by 2-fold broth dilution method. Particulars: KCTC 1231, 48 h. The gist of the method:
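Two-fold broth dilution MIC in modified Sabouraud dextrose broth, inoculum about 1 · 10⁵ cells/mL, final agent range […]; incubated at 37 °C, MIC read after 2 days; 5-fluorocytosine as standard agent.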

Broadly, the MIC is the smallest concentration in the dilution series that meets the test's criterion for growth inhibition. Low values mean greater potency, high ones weaker potency.

In brackets after ≈: the same amount, converted by molar mass.

In the case of `COC(=O)c1cn(-c2ccc(Br)cc2)c2c1C(=O)C(C)=C(C)C2=O`, the MIC was determined as 50 µg/mL (≈ 129 µM) in experiment [1]; 6.3 µg/mL (≈ 16.2 µM) in experiment [2]; 50 µg/mL (≈ 129 µM) in experiment [3]; 50 µg/mL (≈ 129 µM) in experiment [4]; 3.2 µg/mL (≈ 8.24 µM) in experiment [5].

Consider `COC(=O)c1cn(-c2ccc(I)cc2)c2c1C(=O)C(C)=C(C)C2=O`, for which the MIC in experiment [1] was 25 µg/mL (≈ 57.4 µM); in experiment [2] it was 12.5 µg/mL (≈ 28.7 µM); in experiment [3], 50 µg/mL (≈ 115 µM); in experiment [4], 50 µg/mL (≈ 115 µM); in experiment [5], 100 µg/mL (≈ 230 µM).

As to `COC(=O)c1cn(-c2ccc(OC)cc2)c2c1C(=O)C(C)=C(C)C2=O`, the MIC in experiment [1] was above 100 µg/mL; in experiment [2], 50 µg/mL (≈ 147 µM); in experiment [3], 3.2 µg/mL (≈ 9.43 µM); in experiment [4], 100 µg/mL (≈ 295 µM); in experiment [5], above 100 µg/mL.

On to `COC(=O)c1cn(-c2ccc(C)c(C)c2)c2c1C(=O)C(C)=C(C)C2=O`, for which the minimum inhibitory concentration (MIC) in experiment [1] is 12.5 µg/mL (≈ 37.1 µM); in experiment [2] it was above 100 µg/mL; in experiment [3] it was 0.8 µg/mL (≈ 2.37 µM); in experiment [4], 1.6 µg/mL (≈ 4.74 µM); in experiment [5] it was 6.3 µg/mL (≈ 18.7 µM).

With `CCc1ccc(-n2cc(C(=O)OC)c3c2C(=O)C(C)=C(C)C3=O)cc1`, the minimal inhibitory concentration (MIC) was 25 µg/mL (≈ 74.1 µM) in experiment [1]; 50 µg/mL (≈ 148 µM) in experiment [2]; 50 µg/mL (≈ 148 µM) in experiment [3]; 50 µg/mL (≈ 148 µM) in experiment [4]; 3.2 µg/mL (≈ 9.48 µM) in experiment [5].

`O=C1C(Sc2ccccc2)=C(Sc2ccccc2)C(=O)c2[nH]ccc21`: the MIC is above 100 µg/mL in experiment [1]; above 100 µg/mL in experiment [2]; above 100 µg/mL in experiment [3]; 12.5 µg/mL (≈ 34.4 µM) in experiment [4]; 50 µg/mL (≈ 138 µM) in experiment [5].

`COC(=O)c1cn(C)c2c1C(=O)C(C)=C(C)C2=O`: the MIC is above 100 µg/mL in experiment [1]; above 100 µg/mL in experiment [2]; 3.2 µg/mL (≈ 12.9 µM) in experiment [3]; 1.6 µg/mL (≈ 6.47 µM) in experiment [4]; above 100 µg/mL in experiment [5].

With `O=C1C(Sc2ccc(Cl)cc2)=C(Sc2ccc(Cl)cc2)C(=O)c2[nH]ccc21`, the MIC is above 100 µg/mL in experiment [1]; 12.5 µg/mL (≈ 28.9 µM) in experiment [2]; 25 µg/mL (≈ 57.8 µM) in experiment [3]; 3.2 µg/mL (≈ 7.4 µM) in experiment [4]; above 100 µg/mL in experiment [5].

In the case of `CCOC(=O)c1cn(C)c2c1C(=O)C(C)=C(C)C2=O`, the MIC in experiment [1] was above 100 µg/mL; in experiment [2], 25 µg/mL (≈ 95.7 µM); in experiment [3], 50 µg/mL (≈ 191 µM); in experiment [4], 100 µg/mL (≈ 383 µM); in experiment [5], above 100 µg/mL.

As for `COC(=O)c1cn(-c2ccc(F)cc2)c2c1C(=O)C(C)=C(C)C2=O`, the MIC is above 100 µg/mL in experiment [1]; above 100 µg/mL in experiment [2]; 3.2 µg/mL (≈ 9.78 µM) in experiment [3]; 3.2 µg/mL (≈ 9.78 µM) in experiment [4]; 12.5 µg/mL (≈ 38.2 µM) in experiment [5].

Take `O=C1C(Sc2ccc(Br)cc2)=C(Sc2ccc(Br)cc2)C(=O)c2[nH]ccc21`: the MIC was above 100 µg/mL in experiment [1]; above 100 µg/mL in experiment [2]; above 100 µg/mL in experiment [3]; 3.2 µg/mL (≈ 6.14 µM) in experiment [4]; 12.5 µg/mL (≈ 24 µM) in experiment [5].

In the case of `CCOC(=O)C(C#N)C1=C(Cl)C(=O)C(C)=C(C)C1=O` (stereo not given), the MIC is above 100 µg/mL in experiment [1]; above 100 µg/mL in experiment [2]; 100 µg/mL (≈ 355 µM) in experiment [3]; 25 µg/mL (≈ 88.7 µM) in experiment [4]; above 100 µg/mL in experiment [5].

Turning to `Cc1cccc(SC2=C(Sc3cccc(C)c3)C(=O)c3[nH]ccc3C2=O)c1`, the MIC in experiment [1] is above 100 µg/mL; in experiment [2] it was 12.5 µg/mL (≈ 31.9 µM); in experiment [3], above 100 µg/mL; in experiment [4] it was 3.2 µg/mL (≈ 8.17 µM); in experiment [5], 50 µg/mL (≈ 128 µM).

Turning to `O=C1C(Sc2ccc(F)c(F)c2)=C(Sc2ccc(F)c(F)c2)C(=O)c2[nH]ccc21`, the MIC in experiment [1] is above 100 µg/mL; in experiment [2], above 100 µg/mL; in experiment [3], 12.5 µg/mL (≈ 28.7 µM); in experiment [4], 50 µg/mL (≈ 115 µM); in experiment [5], above 100 µg/mL.

As for `O=C1C(Sc2cccc(Cl)c2)=C(Sc2cccc(Cl)c2)C(=O)c2[nH]ccc21`, the MIC was 6.3 µg/mL (≈ 14.6 µM) in experiment [1]; 1.6 µg/mL (≈ 3.7 µM) in experiment [2]; 25 µg/mL (≈ 57.8 µM) in experiment [3]; 3.2 µg/mL (≈ 7.4 µM) in experiment [4]; 25 µg/mL (≈ 57.8 µM) in experiment [5].

As for `O=C1C(Sc2ccc(O)cc2)=C(Sc2ccc(O)cc2)C(=O)c2[nH]ccc21`, the MIC in experiment [1] was 50 µg/mL (≈ 126 µM); in experiment [2], 50 µg/mL (≈ 126 µM); in experiment [3], above 100 µg/mL; in experiment [4] it was 25 µg/mL (≈ 63.2 µM); in experiment [5], above 100 µg/mL.

For the compound `COC(=O)C(C#N)C1=C(Cl)C(=O)C(C)=C(C)C1=O` (stereo not given), the MIC in experiment [1] is above 100 µg/mL; in experiment [2], above 100 µg/mL; in experiment [3] it was 100 µg/mL (≈ 374 µM); in experiment [4], 6.3 µg/mL (≈ 23.5 µM); in experiment [5] it was above 100 µg/mL.

For the compound `COC(=O)c1cn(-c2ccccc2)c2c1C(=O)C(C)=C(C)C2=O`, the MIC in experiment [1] worked out at 3.2 µg/mL (≈ 10.3 µM); in experiment [2] it was 12.5 µg/mL (≈ 40.4 µM); in experiment [3], 1.6 µg/mL (≈ 5.17 µM); in experiment [4], 6.3 µg/mL (≈ 20.4 µM); in experiment [5], 25 µg/mL (≈ 80.8 µM).

In the case of `O=C1C(Sc2ccc(F)cc2)=C(Sc2ccc(F)cc2)C(=O)c2[nH]ccc21`, the MIC in experiment [1] is above 100 µg/mL; in experiment [2], 25 µg/mL (≈ 62.6 µM); in experiment [3], 3.2 µg/mL (≈ 8.01 µM); in experiment [4], 6.3 µg/mL (≈ 15.8 µM); in experiment [5], 100 µg/mL (≈ 250 µM).

For `Cc1ccc(SC2=C(Sc3ccc(C)c(C)c3)C(=O)c3[nH]ccc3C2=O)cc1C`, the MIC in experiment [1] was above 100 µg/mL; in experiment [2] it was above 100 µg/mL; in experiment [3], above 100 µg/mL; in experiment [4], 50 µg/mL (≈ 119 µM); in experiment [5], 100 µg/mL (≈ 238 µM).

As to `COC(=O)c1cn(-c2ccc(C(C)C)cc2)c2c1C(=O)C(C)=C(C)C2=O`, the MIC in experiment [1] is 12.5 µg/mL (≈ 35.6 µM); in experiment [2], 12.5 µg/mL (≈ 35.6 µM); in experiment [3] it was 100 µg/mL (≈ 285 µM); in experiment [4], 100 µg/mL (≈ 285 µM); in experiment [5], 3.2 µg/mL (≈ 9.11 µM).

Turning to `COC(=O)c1cn(-c2ccc(Cl)cc2)c2c1C(=O)C(C)=C(C)C2=O`, the MIC turned out to be 12.5 µg/mL (≈ 36.4 µM) in experiment [1]; 12.5 µg/mL (≈ 36.4 µM) in experiment [2]; 0.8 µg/mL (≈ 2.33 µM) in experiment [3]; 12.5 µg/mL (≈ 36.4 µM) in experiment [4]; 25 µg/mL (≈ 72.7 µM) in experiment [5].

Consider `COC(=O)c1cn(-c2ccc(C)cc2)c2c1C(=O)C(C)=C(C)C2=O`, for which the MIC was above 100 µg/mL in experiment [1]; above 100 µg/mL in experiment [2]; 3.2 µg/mL (≈ 9.9 µM) in experiment [3]; 0.8 µg/mL (≈ 2.47 µM) in experiment [4]; above 100 µg/mL in experiment [5].

In the case of `COC(=O)c1cn(-c2ccc(OC(F)(F)F)cc2)c2c1C(=O)C(C)=C(C)C2=O`, the MIC in experiment [1] was above 100 µg/mL; in experiment [2], above 100 µg/mL; in experiment [3], 6.3 µg/mL (≈ 16 µM); in experiment [4], 1.6 µg/mL (≈ 4.07 µM); in experiment [5] it was 3.2 µg/mL (≈ 8.14 µM).

With `Nc1nc(=O)[nH]cc1F` [FLUCYTOSINE], the MIC in experiment [1] amounted to 6.3 µg/mL (≈ 48.8 µM); in experiment [2], 12.5 µg/mL (≈ 96.8 µM); in experiment [3] it was 6.3 µg/mL (≈ 48.8 µM); in experiment [4], 12.5 µg/mL (≈ 96.8 µM); in experiment [5], 50 µg/mL (≈ 387 µM).
